# Reference: publication PMC2917810 (Chemical biology & drug design, 2008)
# pIC50: −log10 of the molar value. Read-outs that look alike come from different tables or passages of the source. Positions of bridges follow the written chain, without caps; N, C: chain ends. Residues, ends and D or L forms follow the SMILES beside them.
# Columns and labels:
# [1] = target: T1, RGS4Δ51N (Homo sapiens, UniProt P49798); assay: Single turnover RGS-stimulated Gαo GTPase; format: biochemical; details: for inhibition of RGS4 activity (rate of RGS stimulated Gαo GTP hydrolysis): purified proteins, mean ± S.E.M., n ≥3, SEM; for activity on RGS4 GAP activity: single turnover GAP assay, RGS4Δ51N 75–125 nM
# T1 sequence (P49798 52-205 limits assumed): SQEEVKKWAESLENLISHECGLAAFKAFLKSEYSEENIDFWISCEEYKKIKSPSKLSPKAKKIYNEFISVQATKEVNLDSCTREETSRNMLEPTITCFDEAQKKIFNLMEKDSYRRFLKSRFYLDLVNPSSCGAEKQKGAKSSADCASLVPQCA
# Summary of the method: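 Single-turnover GTP hydrolysis by purified rat His6-Gαo with γ[32P]GTP, stimulated by human MBP-His6-RGS4Δ51N (75–125 nM). Soluble disulfide-cyclized peptides (≥95% pure) were tested at 50 μM, or lower where solubility limited. Rates came from time courses, reported as percent decrease in the RGS-stimulated rate; IC50 estimated from these single-concentration inhibitions. Mean ± S.E.M., n ≥3; t-test.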
# [2] = test system: RGS7box; assay: Single turnover GAP assay, RGS7; format: biochemical, human; details: RGS7box 500 nM
# Summary of the method: (§1)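 Single-turnover GTP hydrolysis by purified rat His6-Gαo with γ[32P]GTP, with or without RGS. The RGS proteins were human MBP-His6 constructs, purified on amylose then Ni-NTA: full-length RGS16 at 1.5 μM, RGS19Δ11C at 200 nM, and the RGS7 RGS domain (nucleotides 915–1359) at 500 nM. Test peptides were soluble, cyclized, and ≥95% pure.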
# [3] = test system: RGS16; assay: Single turnover GAP assay, RGS16; format: biochemical, human; details: RGS16 1.5 μM
# Summary of the method: as §1
# [4] = test system: RGS4; details: cited from earlier work
# [5] = Solubility and aggregation of soluble peptides; format: physicochemical
# [6] = test system: RGS4; details: membrane based steady state GTPase assay; cited from earlier work
# [7] = test system: RGS4Δ51N-Alexa Fluor 532; assay: FACScan flow cytometry binding of bead-bound peptides; parameters: species or system human; details: peptides on beads, 25 nM RGS4Δ51N-Alexa Fluor 532
# Summary of the method: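 Hit peptides resynthesized and disulfide-cyclized on 20 μm TentaGel beads; about 5 × 10^3 beads per sample (at most 5 nmoles peptide) washed, then incubated with RGS4Δ51N-Alexa Fluor 532 for at least 15 min at room temperature, protected from light. FACScan gated on acetylated TentaGel control beads, no compensation; their signal subtracted as background. Duplicates; one-way ANOVA with Bonferroni post-test.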
compound,measurement,setting,value
"C[C@@H](O)[C@@H]1NC(=O)CNC(=O)[C@H](Cc2ccccc2)NC(=O)[C@@H](NC(=O)[C@@H](NC(=O)CN)[C@@H](C)O)CSSC[C@@H](C(=O)N[C@@H](Cc2c[nH]c3ccccc23)C(N)=O)NC1=O [2nd, Gly-Thr-c[Cys-Phe-Gly-Thr-Cys]-Trp-NH2, S-S] (H-GTCFGTCW-NH2; disulfide 3-7)",pIC50,[1],~4.30
same,inhibition of RGS4 activity (rate of RGS stimulated Gαo GTP hydrolysis),[1]; 50 μM peptide in solution,48 ± 7%
same,activity against RGS7,[2],inactive
same,activity against RGS16,[3],inactive
"4nd: free N-terminal, disulfide bridged version of hit 4 (H-KVCMGGCT-NH2; disulfide 3-7; SMILES CSCC[C@@H]1NC(=O)[C@@H](NC(=O)[C@@H](NC(=O)[C@@H](N)CCCCN)C(C)C)CSSC[C@@H](C(=O)N[C@H](C(N)=O)[C@@H](C)O)NC(=O)CNC(=O)CNC1=O)",inhibition of RGS4 activity (rate of RGS stimulated Gαo GTP hydrolysis),[1]; 50 μM peptide in solution,33 ± 16%
"Ac-Val-Lys-[Cys-Thr-Gly-Phe-Cys]-Glu-NH2, S-S (disulfide) [peptide 20 in Roof et al]",inhibited RGS4 GAP activity,[4]; at 100 μM,~40%
"Ac-Val-Lys-c[Cys-Thr-Gly-Ile-Cys]-Glu-NH2, S-S (disulfide) [YJ34, reference compound]",solubility,[5],limited by solubility
same,pIC50,[6],4.59
"1nd: free N-terminal, disulfide bridged version of hit 1 (H-YNCQGECE-NH2; disulfide 3-7; SMILES NC(=O)CC[C@@H]1NC(=O)[C@@H](NC(=O)[C@H](CC(N)=O)NC(=O)[C@@H](N)Cc2ccc(O)cc2)CSSC[C@@H](C(=O)N[C@@H](CCC(=O)O)C(N)=O)NC(=O)[C@H](CCC(=O)O)NC(=O)CNC1=O)",inhibition of RGS4 activity (rate of RGS stimulated Gαo GTP hydrolysis),[1]; 50 μM peptide in solution,33 ± 15%
"Ac-Val-Lys-c[Cys-Thr-Ser-Ile-Cys]-Glu-NH2, S-S (disulfide) [BR2]",activity as RGS4 inhibitor,[4],inactive
"KLc[CHGYC]H-NH2, S-S (disulfide) [compound 11]",aggregation,[5]; not evaluated in GAP assay for this reason,signs of aggregation
"14nd: free N-terminal, disulfide bridged version of hit 14 (H-KHCYGFCK-NH2; disulfide 3-7; SMILES NCCCC[C@H](NC(=O)[C@@H]1CSSC[C@H](NC(=O)[C@H](Cc2c[nH]cn2)NC(=O)[C@@H](N)CCCCN)C(=O)N[C@@H](Cc2ccc(O)cc2)C(=O)NCC(=O)N[C@@H](Cc2ccccc2)C(=O)N1)C(N)=O)",solubility,"[5]; could not be tested at 50 μM in GAP assay, solubility verified by HPLC",limited by solubility
"CC(=O)NCC(=O)N[C@H](C(=O)N[C@H]1CSSC[C@@H](C(=O)N[C@@H](Cc2c[nH]c3ccccc23)C(N)=O)NC(=O)[C@H]([C@@H](C)O)NC(=O)CNC(=O)[C@H](Cc2ccccc2)NC1=O)[C@@H](C)O [2ad, Ac-Gly-Thr-c[Cys-Phe-Gly-Thr-Cys]-Trp-NH2, S-S] (Ac-GTCFGTCW-NH2; disulfide 3-7)",pIC50,[1],~4.30
same,inhibition of RGS4 activity (rate of RGS stimulated Gαo GTP hydrolysis),[1]; 25 μM peptide (limited by solubility),30 ± 12%
same,solubility,[5],limited by solubility
same,activity against RGS7,[2],inactive
same,activity against RGS16,[3],inactive
2nl: free N-terminal linear version of peptide 2 (H-GTCFGTCW-NH2; cysteine pairing not given here),activity on RGS4 GAP activity,[1],inactive
"KVc[CMGGC]T-NH2, S-S (disulfide) [compound 4]",activity on RGS4 GAP activity,[1],little effect
same,binding to RGS4Δ51N in FACScan assay,[7],bound RGS4 so well
2al: acetylated linear version of peptide 2 (Ac-GTCFGTCW-NH2; cysteine pairing not given here),activity on RGS4 GAP activity,[1],inactive
